Results: article PMC7384521 (ACS chemical biology, 2020)

Assays:
endogenous ENL protein = assay: Immunoblot-based CETSA on endogenous ENL; assay type: cell-based; details: 80 μM, OCI/AML-2 cells, 1 hr
In short: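 CETSA on endogenous ENL followed a previously published protocol. Immunoblot detection used an anti-ENL rabbit monoclonal antibody (D9M4B) and an anti-GAPDH mouse monoclonal antibody (6C5).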

YEATS4/GAS41 = assay: Biolayer interferometry, immobilized biotin-YEATS4; assay type: binding; details: BLI
ENL(YEATS)-HiBiT [1] = assay: HiBiT CETSA; assay type: cell-based
ENL YEATS [2] = biological target: T1, ENL YEATS (Homo sapiens, UniProt Q03111); assay: MALDI-TOF mass spectrometry for covalent adducts; details: high-resolution MALDI-TOF
T1 sequence (Q03111 1-148): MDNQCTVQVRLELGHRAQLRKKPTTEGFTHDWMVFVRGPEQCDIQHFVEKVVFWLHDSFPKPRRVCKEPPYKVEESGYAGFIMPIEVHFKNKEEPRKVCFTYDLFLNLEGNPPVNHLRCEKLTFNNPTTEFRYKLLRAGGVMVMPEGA

BRD4 bromodomain 1 (BD1) = assay: HTRF histone-binding assay, BRD4 BD1 with tetra-acetyl H4
In short: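 BRD4 BD1 (purchased, 10 nM) with 13.3 nM tetra-acetylated H4. Buffer was 25 mM HEPES pH 7, 20 mM NaCl, 0.2% Pluronic F-127, 0.05% BSA; detection used 1 nM Eu-anti-His antibody plus 8.9 nM APC-streptavidin. Compound added by pin tool and incubated 2 h or more. Read at 337 nm excitation as the 665/620 nm emission ratio; percent inhibition relative to vehicle (maximum) and no-peptide (minimum) controls.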

ENL YEATS [3] = biological target: T1, ENL YEATS; assay: HTRF histone-binding assay, ENL YEATS with H3K27cr
In short: (§1)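 HTRF in 25 mM HEPES pH 7, 20 mM NaCl, 0.2% Pluronic F-127, 0.05% BSA, with 1 nM Eu-anti-His antibody and 8.9 nM APC-streptavidin. ENL: recombinant His-tagged ENL YEATS(1-148), 5 nM, with 13.3 nM biotinylated H3(13-32)K27cr. AF9: purchased AF9 YEATS, 5 nM, with 100 nM of the same peptide. Compound pin-transferred, incubated ≥2 h; 337 nm excitation, 665/620 nm ratio; percent inhibition scaled to vehicle (max) and no-peptide (min) wells.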

AF9 YEATS = biological target: T2, AF9 YEATS (Homo sapiens, UniProt P42568); assay: HTRF histone-binding assay, AF9 YEATS with H3K27cr; details: read-out: IC50, HTRF AF9 YEATS crotonyl-lysine recognition
T2 sequence (P42568 1-138 limits assumed): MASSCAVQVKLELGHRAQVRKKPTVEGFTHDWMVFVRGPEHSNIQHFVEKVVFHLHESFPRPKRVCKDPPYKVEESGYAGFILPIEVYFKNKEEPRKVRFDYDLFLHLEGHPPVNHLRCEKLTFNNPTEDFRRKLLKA
In short: as §1

SMARCA4(BD)-HiBiT = assay: HiBiT CETSA of SMARCA4; assay type: cell-based; details: for luminescence of SMARCA4(BD)-HiBiT: OCI/AML-2 cells, 37 °C
In short: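 SMARCA4 bromodomain (residues 1426-1531) fused to HiBiT, stably expressed in OCI/AML-2 cells (alpha-MEM, 20% FBS) by lentiviral spinoculation: 2,000 rpm, 1 h, room temperature, 8 μg/mL polybrene. Cells were drug-treated at 37 °C without heating. Raw luminescence was read after adding Nano-Glo HiBiT lytic detection reagent.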

AF9(YEATS)-HiBiT = assay: ITDR at 37 °C of AF9; assay type: cell-based; details: OCI/AML-2 cells, 1 hour
full-length ENL-HiBiT = assay: HiBiT CETSA melt curve of full-length ENL-HiBiT; assay type: cell-based; details: HEK293T cells
ENL(YEATS)-HiBiT [4] = assay: HiBiT CETSA performed on pre-lysed cells; details: cells lysed first, then treated; 37 °C

Compound: O=C(/C=C/c1ccc(-n2ccnc2)cc1)N1CCN(C(=O)c2ccco2)CC1 [sCGT990]
- stabilization of endogenous ENL by immunoblot-based CETSA (endogenous ENL protein): weak, if any, stabilization
- binding to YEATS4/GAS41 (YEATS4/GAS41): does not efficiently bind
- concentration required to reliably elevate ENL(YEATS)-HiBiT luminescence (ENL(YEATS)-HiBiT [1]; living cells, dose-response): 80 µM
- covalent adducts with ENL YEATS (ENL YEATS [2]): unable to identify covalent adducts
- inhibition of BRD4 BD1 association with tetra-acetyl H4 (BRD4 bromodomain 1 (BD1)): does not inhibit
- IC50, HTRF ENL YEATS association with H3K27cr (ENL YEATS [3]): 19 µM
- IC50 (AF9 YEATS): 62 µM

Compound: O=C(/C=C/N1C[C@H]2C[C@@H]1CN2c1ccccn1)c1ccccc1O [PFI-3]
- concentration required to elevate the luminescence from SMARCA4(BD)-HiBiT (SMARCA4(BD)-HiBiT; ITDR): 80 µM
- luminescence of SMARCA4(BD)-HiBiT (SMARCA4(BD)-HiBiT): able to elevate luminescence

Compound: C[C@H]1CCCN1Cc1nc2cc(NC(=O)c3ccc4c(cnn4C)c3)ccc2[nH]1 [SGC-iMLLT]
- ITDR luminescence, wild-type ENL YEATS (ENL(YEATS)-HiBiT [1]; 37 °C, HEK293T cells, 1 hour): dose-responsive increases in luminescence
- CETSA melt curve of ENL(YEATS)-HiBiT (ENL(YEATS)-HiBiT [1]; HEK293T cells, 1-hour treatment, luminescence normalized to 37 °C): rightward shift
- luminescence of SMARCA4(BD)-HiBiT (SMARCA4(BD)-HiBiT): no such effect
- ITDR luminescence, AF9(YEATS)-HiBiT (AF9(YEATS)-HiBiT): dose-dependent increases in luminescence
- luminescence-based melt curve of full-length ENL-HiBiT (full-length ENL-HiBiT): did not affect
- luminescence of ENL(YEATS)-HiBiT in cell lysates (ENL(YEATS)-HiBiT [4]): luminescence was increased

Compound: crotonylated histone peptide: peptide substrate, H3K27cr, used to treat cell lysates
- luminescence of ENL(YEATS)-HiBiT in cell lysates (ENL(YEATS)-HiBiT [4]): luminescence was increased
